What all share (assay type): functional
The species named for assay [1] is Cavia porcellus. Put plainly: Open epicutaneous test (OET) was conducted using 0.72 M compound deposited on a circular shaved flank of guinea pig sensitized by mixture of mono […] (18) and (19); erythema on the test area. In short, it runs like this: (§1)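 Guinea pigs sensitized by an injection repeated 4 times on alternate days, followed by 15 days rest before open epicutaneous challenge. Controls received intradermal 1:1 FCA-saline emulsion on alternate days, five injections in all. Irritation thresholds were first set on FCA-injected controls using the elicitation procedure. Read-out was average skin reaction and number of sensitive animals.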

The species entered for assay [2] is Cavia porcellus. Put plainly: Results of Open epicutaneous test (OET) in guinea pigs sensitized by mono […] (19) and expressed as No. of sensitive animals out of 8 animals tested. Put shortly: as §1
Assay [3] is filed under the species Cavia porcellus. The assay is described as follows: Open epicutaneous test (OET) was conducted using 0.72 M compound deposited on a circular shaved flank of guinea pig sensitized by mono […] (18); no reaction. In short, it runs like this: as §1
Assay [4] is filed under the species Cavia porcellus. Put plainly: Open epicutaneous test (OET) was conducted using 0.72 M compound deposited on a circular shaved flank of guinea pig sensitized by mono […] (19); no reaction. As to conditions: in the assay text read “0.072 M” for “0.72 M”. In short, it runs like this:
as §1

The species entered for assay [5] is Cavia porcellus. Put plainly: Results of Open epicutaneous test (OET) in guinea pigs sensitized by mono […] (18) and expressed as No. of sensitive animals out of 8 animals tested. In short, it runs like this:
as §1

For assay [6], the species on record is Cavia porcellus. Put plainly: Results of Open epicutaneous test (OET) in guinea pigs sensitized by mixture of mono […] (18) and (19) and expressed as No. of sensitive animals out of 8 animals tested. Put shortly:
as §1

The species named for assay [7] is Cavia porcellus. Put plainly: Open epicutaneous test (OET) was conducted using 0.72 M compound deposited on a circular shaved flank of guinea pig sensitized by bi […] (3); erythema on the test area. As to conditions: in the assay text read “0.072 M” for “0.72 M”. Put shortly:
as §1

Assay [8] is filed under the species Cavia porcellus. The assay is described as follows: Results of Open epicutaneous test (OET) in guinea pigs sensitized by bi […] (3) and expressed as No. of sensitive animals out of 8 animals tested. Put shortly:
as §1

Assay [9] is filed under the species Cavia porcellus. The assay is described as follows: Open epicutaneous test (OET) was conducted using 0.72 M compound deposited on a circular shaved flank of guinea pig sensitized by mono […] (19); erythema plus swelling going well beyond test area. In short, it runs like this:
as §1

The species named for assay [10] is Cavia porcellus. The assay is described as follows: Open epicutaneous test (OET) was conducted using 0.72 M compound deposited on a circular shaved flank of guinea pig sensitized by double […] (3); no reaction. In short, it runs like this: as §1
The species named for assay [11] is Cavia porcellus. Put plainly: Open epicutaneous test (OET) was conducted using 0.72 M compound deposited on a circular shaved flank of guinea pig sensitized by mono […] (18); erythema on the test area. Put shortly: as §1

Take `C=C1CC(CCCCCCc2cccc(O)c2O)OC1=O` (centres undefined): the Average skin reaction in assay [1] is listed as 0.9; in assay [3], 0.2; in assay [4], less than 0.1; in assay [7] it was 0.9. Moreover, the “No. of sensitive animals” value is reported as 1 in assay [2], 3 in assay [5], 8 in assay [6] and 6 in [8].
In the case of `C=C1CC(CCCCCCc2cccc(OC)c2OC)OC1=O` (centres undefined), the Average skin reaction in assay [1] amounted to 1.1; in assay [3] it was 0; in assay [9], 2.6; in assay [10], 0. The “No. of sensitive animals” value in assay [2] stood at 8; in [5] it was 0; in assay [6] it was 8; in assay [8], 0.
For `CC1CC(CCCCCCc2cccc(O)c2O)OC1=O` (centres undefined), the Average skin reaction in assay [1] came out at 1.1; in assay [4], 0; in assay [11], 1.4; in [7], 0.8. For the same compound, the “No. of sensitive animals” value is listed as 0 in assay [2], 7 in assay [5], 8 in assay [6] and 6 in assay [8].
